Results on 25 compounds are retold here after ChEMBL document CHEMBL1139491 (J Med Chem, 2005).

Assay [1] has as its system MCF7. Description: Tested for cytotoxicity towards MCF-7 cell line (human breast cancer). It counts as functional, cell-based.
Assay [2] has as its target T1, Aryl hydrocarbon receptor (Oryctolagus cuniculus, UniProt O02747).
T1 sequence (O02747 whole entry): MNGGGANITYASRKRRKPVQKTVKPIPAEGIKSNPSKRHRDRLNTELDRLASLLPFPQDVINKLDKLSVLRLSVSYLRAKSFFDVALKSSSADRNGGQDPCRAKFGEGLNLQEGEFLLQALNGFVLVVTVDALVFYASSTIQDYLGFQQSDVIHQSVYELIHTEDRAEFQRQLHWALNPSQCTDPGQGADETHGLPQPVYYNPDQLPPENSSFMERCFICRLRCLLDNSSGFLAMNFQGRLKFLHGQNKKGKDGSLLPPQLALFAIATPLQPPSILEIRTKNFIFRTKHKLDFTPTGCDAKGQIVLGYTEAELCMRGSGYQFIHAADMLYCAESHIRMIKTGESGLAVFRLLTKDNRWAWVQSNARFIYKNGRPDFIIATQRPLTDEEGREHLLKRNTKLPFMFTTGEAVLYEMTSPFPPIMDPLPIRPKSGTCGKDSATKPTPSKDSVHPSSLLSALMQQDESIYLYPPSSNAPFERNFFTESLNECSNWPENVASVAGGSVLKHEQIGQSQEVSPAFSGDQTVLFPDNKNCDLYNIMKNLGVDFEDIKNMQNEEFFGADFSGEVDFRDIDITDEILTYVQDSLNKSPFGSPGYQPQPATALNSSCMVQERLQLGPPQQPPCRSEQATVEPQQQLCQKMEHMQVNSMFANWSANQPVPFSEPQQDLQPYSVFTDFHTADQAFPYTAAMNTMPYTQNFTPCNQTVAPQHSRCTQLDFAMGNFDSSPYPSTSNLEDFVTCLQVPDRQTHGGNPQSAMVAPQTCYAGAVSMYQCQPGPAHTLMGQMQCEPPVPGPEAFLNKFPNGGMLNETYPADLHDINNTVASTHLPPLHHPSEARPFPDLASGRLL
Description: Binding affinity for aryl hydrocarbon receptor (AhR) of rabbit liver cytosol incubated with 0.2 nM [3H]-TCDD; Antagonist. Put shortly:
(§1)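 Rabbit liver cytosol incubated with 0.2 nM [3H]-TCDD plus unlabeled ligand at 12 concentrations spanning 0.1 nM to 1 µM. Competitive displacement measured, and IC50 obtained by iterative curve fitting.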

Assay [3] concerns T47D. Description: Tested for cytotoxicity towards T47D cell line (human breast cancer). The class given is functional, cell-based.
The subject of assay [4] is A549. Description: Tested for cytotoxicity towards A549 cell line (human lung carcinoma). It counts as functional, cell-based.
The target of assay [5] is T2, Estrogen receptor (Homo sapiens, UniProt P03372).
T2 sequence (P03372 whole entry): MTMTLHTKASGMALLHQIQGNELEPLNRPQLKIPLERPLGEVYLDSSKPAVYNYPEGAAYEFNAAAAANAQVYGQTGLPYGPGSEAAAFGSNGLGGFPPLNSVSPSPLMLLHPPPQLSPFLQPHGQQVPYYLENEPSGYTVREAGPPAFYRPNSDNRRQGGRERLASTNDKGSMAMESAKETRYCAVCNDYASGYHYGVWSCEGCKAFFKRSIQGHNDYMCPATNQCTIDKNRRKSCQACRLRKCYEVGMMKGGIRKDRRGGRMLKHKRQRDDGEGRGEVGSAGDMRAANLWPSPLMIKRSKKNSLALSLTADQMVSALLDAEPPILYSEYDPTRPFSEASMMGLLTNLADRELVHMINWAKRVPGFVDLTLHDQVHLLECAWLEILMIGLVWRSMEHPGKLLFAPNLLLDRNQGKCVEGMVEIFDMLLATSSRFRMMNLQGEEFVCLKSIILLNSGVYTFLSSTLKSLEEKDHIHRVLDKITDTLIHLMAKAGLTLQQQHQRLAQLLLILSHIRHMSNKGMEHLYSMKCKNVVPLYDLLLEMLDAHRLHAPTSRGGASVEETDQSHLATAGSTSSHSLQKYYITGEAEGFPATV
The experiment in a line: Binding affinity for estrogen receptor (ER) alpha of MCF-7 cell cytosol incubated with 2 nM [3H]estradiol. It counts as cell-based. A digest of the protocol:
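Cytosol from MCF-7 cells, which express only the ERα isoform, incubated with 2 nM [3H]-estradiol and unlabeled ligand at eight concentrations from 10 nM to 10 µM. IC50 derived by iterative curve fitting, and Ki calculated using a Kd of 0.1 nM.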

Assay [6] has as its system A549. Description: Tested for cytotoxicity towards A549 cell line (human lung carcinoma); Not active. The class given is functional, cell-based.
Assay [7] has as its system MCF7. The experiment in a line: Tested for cytotoxicity towards MCF-7 cell line (human breast cancer); Not active. It counts as functional, cell-based.
The target in assay [8] is T1, Aryl hydrocarbon receptor. Description: Binding affinity for aryl hydrocarbon receptor (AhR) of rabbit liver cytosol incubated with 0.2 nM [3H]-TCDD; Agonist. Put shortly:
as §1

Assay [9] has as its system T47D. Description: Tested for cytotoxicity towards T47D cell line (human breast cancer); Not active. The class given is functional, cell-based.
For assay [10], the target named is T2, Estrogen receptor. The experiment in a line: Binding affinity for estrogen receptor (ER) alpha of MCF-7 cell cytosol incubated with 2 nM [3H]estradiol; Agonist. The class given is cell-based. Put shortly: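 ERα-only cytosol from MCF-7 cells, incubated with 2 nM [3H]-estradiol and eight concentrations (10 nM–10 µM) of unlabelled ligand. IC50 came from iterative curve fitting, and Ki was calculated using Kd 0.1 nM. Agonist status: stimulation of ERE-driven luciferase in MELN reporter cells after 8 h, with or without 1 nM 17β-estradiol; luciferase activity was the read-out.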

For orientation: Ki means a dissociation constant, usually derived from enzyme kinetics or from competition with a known ligand.

Regarding `Clc1ccc(/C=C\c2cc(Cl)cc(Cl)c2)cc1`, the Concentration in [1], in assay [3] and in [4] was less than 100 µM in each case. Moreover, the Ki in assay [2] was 0.013 µM; in [5], greater than 100 µM.

Turning to `FC(F)(F)c1ccc(/C=C/c2cc(Cl)cc(Cl)c2)cc1`, the Concentration in assay [6], in assay [7] and in assay [9] was greater than 10 µM in each case. For the same compound, the Ki in assay [8] is 0.0002 µM; in assay [5], greater than 100 µM.

For `COc1cc(/C=C/c2ccc(F)cc2)cc(OC)c1`, the Concentration in assay [1], in assay [3] and in [4] was greater than 10 µM throughout. Further, the Ki in assay [2] was 0.0031 µM; in assay [5], greater than 100 µM.

On to `COc1ccc(/C=C\c2cc(OC)cc(OC)c2)cc1` [8Z-3,4',5-TRIMETHOXYSTILBENE], for which the Ki in assay [2] is 0.075 µM; in [10], 0.132 µM.

Take `COc1cccc(/C=C\c2cc(Cl)cc(Cl)c2)c1`: the Concentration in assay [6], in [7] and in [9] was greater than 10 µM throughout. Also, the Ki in assay [2] was 0.024 µM; in assay [5], greater than 100 µM.

For the compound `CCOc1ccc(/C=C/c2cc(OC)cc(OC)c2)cc1`, the Concentration in assay [1], in assay [3] and in [4] was less than 0.1 µM in each case. In addition, the Ki stood at 0.005 µM in assay [2] and 0.381 µM in assay [10].

As for `COc1ccc(/C=C/c2cc(OC)cc(OC)c2)cc1` [TRISMETHOXYRESVERATROL], the Concentration in assay [1], in assay [3] and in assay [4] was less than 100 µM each time. Further, the Ki came out at 0.0077 µM in [2] and 0.261 µM in assay [10].

Take `FC(F)(F)c1cccc(/C=C/c2cc(Cl)cc(Cl)c2)c1`: the Concentration in assay [6], in assay [7] and in assay [9] was greater than 10 µM each time. The Ki was 0.0068 µM in assay [2] and greater than 100 µM in assay [5].

Consider `CCOc1ccc(/C=C\c2cc(OC)cc(OC)c2)cc1`, for which the Concentration in [1], in assay [3] and in assay [4] was less than 0.1 µM each time. The figures for the Ki in assay [2] and in [10] were 0.065 µM and 0.136 µM, respectively.

As to `FC(F)(F)c1cccc(/C=C\c2cc(Cl)cc(Cl)c2)c1`, the Concentration in assay [6], in assay [7] and in [9] was greater than 10 µM in each case. The Ki was 0.019 µM in assay [2] and greater than 100 µM in assay [5].

Turning to `Fc1ccc(/C=C\c2cc(F)cc(F)c2)cc1`, the Concentration in assay [6], in [7] and in assay [9] was greater than 10 µM throughout. The Ki was 0.063 µM in [2] and greater than 100 µM in assay [5].

Consider `COc1ccc(/C=C/c2cc(Cl)cc(Cl)c2)cc1`, for which the Concentration in assay [6], in [7] and in [9] was greater than 10 µM throughout. For the same compound, the Ki was 0.0014 µM in assay [2] and greater than 100 µM in [5].

On to `COc1cc(/C=C\c2ccc(F)cc2)cc(OC)c1`, for which the Concentration in assay [1], in assay [3] and in assay [4] was greater than 10 µM throughout. In addition, the Ki in assay [2] is 0.096 µM; in assay [5], greater than 100 µM.

On to `Fc1ccc(/C=C/c2cc(F)cc(F)c2)cc1`, for which the Concentration in assay [6], in assay [7] and in assay [9] was greater than 10 µM each time. For the same compound, the Ki was 0.0038 µM in assay [2] and greater than 100 µM in assay [5].

On to `CCCCOc1ccc(/C=C\c2cc(OC)cc(OC)c2)cc1`, for which the values for the Ki in assay [2] and in assay [5] were 0.043 µM and greater than 100 µM, respectively.

For the compound `COc1cccc(/C=C/c2cc(Cl)cc(Cl)c2)c1`, the Concentration in [6], in assay [7] and in assay [9] was greater than 10 µM in each case. The values for the Ki in assay [2] and in assay [5] were 0.0057 µM and greater than 100 µM, respectively.

Turning to `CCCCOc1ccc(/C=C/c2cc(OC)cc(OC)c2)cc1`, the Concentration in [1], in assay [3] and in assay [4] was greater than 10 µM throughout. The Ki in assay [2] is 0.02 µM; in [5], greater than 100 µM.

For the compound `Clc1ccc(/C=C/c2cc(Cl)cc(Cl)c2)cc1`, the Concentration in assay [6], in [7] and in [9] was greater than 10 µM in each case. The results for the Ki in assay [2] and in assay [5] were 0.0012 µM and greater than 100 µM, respectively.

`COc1ccc(/C=C\c2cc(Cl)cc(Cl)c2)cc1`: the Concentration in [6], in assay [7] and in [9] was greater than 10 µM in each case. The inhibition constant Ki was 0.012 µM in [2] and greater than 100 µM in assay [5].

`FC(F)(F)c1ccc(/C=C/c2cc(C(F)(F)F)cc(C(F)(F)F)c2)cc1`: the Concentration in [6], in [7] and in assay [9] was greater than 10 µM throughout. Besides, the values for the Ki in assay [2] and in [5] were 0.0021 µM and greater than 100 µM, respectively.

For the compound `COc1ccc(/C=C/c2cc(F)cc(F)c2)cc1`, the Concentration in assay [6], in assay [7] and in assay [9] was greater than 10 µM in each case. Also, the Ki in assay [2] is 0.0092 µM; in [5], greater than 100 µM.

Consider `FC(F)(F)c1ccc(/C=C\c2cc(Cl)cc(Cl)c2)cc1`, for which the Concentration in [6], in assay [7] and in assay [9] was greater than 10 µM throughout. Also, the Ki is 0.014 µM in [2] and greater than 100 µM in [5].

In the case of `COc1ccc(/C=C\c2cc(F)cc(F)c2)cc1`, the Concentration in assay [6], in [7] and in assay [9] was greater than 10 µM each time. Further, the Ki in [2] is 0.022 µM; in assay [5], greater than 100 µM.

With `Oc1ccc(/C=C/c2cc(O)cc(O)c2)cc1` [RESVERATROL], affinity in assay [10] was put at a Ki of 0.785 µM.

For the compound `FC(F)(F)c1ccc(/C=C\c2cc(C(F)(F)F)cc(C(F)(F)F)c2)cc1`, the Concentration in [6], in assay [7] and in assay [9] was greater than 10 µM each time. The Ki in assay [2] is 0.06 µM; in assay [5], greater than 100 µM.
